In ChEMBL document CHEMBL1146752, “Oxamyl dipeptide caspase inhibitors developed for the treatment of stroke” (Bioorg Med Chem Lett, 2004):

Key:
Homo sapiens [1] = species: Homo sapiens; test: Inhibitory activity against human monocyte; type: functional
Outline: (§1)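 Human cells (monocytes; THP-1 line) in a caspase-1-dependent cellular assay run for 24 h at 37 °C. Read-out is IC50 (µM).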

Homo sapiens [2] = species: Homo sapiens; test: Inhibitory activity against human monocyte at the concentration of 10 uM; type: functional
Outline: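 Human monocyte caspase-1-dependent cellular assay. Compound tested at a single 10 µM concentration. Read-out is percent inhibition.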

Caspase-9 = molecular target: T1, Caspase-9 (Homo sapiens, UniProt P55211); test: Binding affinity towards human Caspase-9
T1 sequence (P55211 whole entry): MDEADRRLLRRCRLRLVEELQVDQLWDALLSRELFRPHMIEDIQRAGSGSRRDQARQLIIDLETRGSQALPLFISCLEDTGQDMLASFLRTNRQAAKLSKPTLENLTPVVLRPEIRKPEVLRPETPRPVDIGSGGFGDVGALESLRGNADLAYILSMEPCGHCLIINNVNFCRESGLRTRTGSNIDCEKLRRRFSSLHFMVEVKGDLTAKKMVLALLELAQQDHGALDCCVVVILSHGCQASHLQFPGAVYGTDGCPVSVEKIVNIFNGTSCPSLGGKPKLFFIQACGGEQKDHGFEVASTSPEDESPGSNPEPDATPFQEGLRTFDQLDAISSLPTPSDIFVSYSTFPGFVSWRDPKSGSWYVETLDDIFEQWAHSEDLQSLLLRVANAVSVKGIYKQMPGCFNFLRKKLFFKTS

Jurkat = test: Inhibitory activity evaluated against human jurkat cell line in cellular assay; type: functional, cell-based
Outline: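 Human Jurkat cells, in an assay where caspase-8 is relevant but other caspases also contribute. Run for 24 h at 37 °C. Read-out is IC50 (µM).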

SKW 6.4 = test: Inhibitory activity was evaluated against human SKW 6.4 cell line in cellular assay; type: functional, cell-based
Outline: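 Cellular assay (Con A; SKW 6.4 cells) run for 24 h at 37 °C. Read-out is IC50 (µM).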

Rattus norvegicus = species: Rattus norvegicus; test: Inhibitory activity evaluated against rat Con A embryonic cortical neurons in cellular assay; type: functional
THP-1 = test: Inhibitory activity evaluated against human THP-1 cell line in cellular assay; type: functional, cell-based; outline: as §1

Structure (SMILES) | IC50 (Homo sapiens [1]) [nM] | inhibition at 10 µM (Homo sapiens [2]) [%] | IC50 (Caspase-9) [nM] | IC50 (Jurkat) [nM] | IC50 (SKW 6.4) [nM] | IC50 (Rattus norvegicus) [nM] | IC50 (THP-1) [nM]
CC(C)C[C@H](NC(=O)C(=O)Nc1cccc2ccccc12)C(=O)N[C@H](C=O)CC(=O)O | 3080 | 79 | 230 |  |  |  | 
CC(C)C[C@H](NC(=O)COc1cccc2ccccc12)C(=O)N[C@H](C=O)CC(=O)O |  | 17 | 2720 |  |  |  | 
CC(C)[C@H](NC(=O)C(=O)Nc1ccncc1)C(=O)N[C@@H](CC(=O)O)C(=O)COc1c(F)c(F)cc(F)c1F |  |  |  | 15800 | 30100 | 50000 | 5670
CC(C)[C@H](NC(=O)C(=O)Nc1cccc2c1CCCC2)C(=O)N[C@@H](CC(=O)O)C(=O)COc1c(F)c(F)cc(F)c1F |  |  |  | 175 | 1070 | 2000 | 1100
CC(C)[C@H](NC(=O)C(=O)NCc1ccccc1)C(=O)N[C@@H](CC(=O)O)C(=O)COc1c(F)c(F)cc(F)c1F |  |  |  | 77.1 | 910 | 1500 | 570
CC(C)[C@H](NC(=O)C(=O)Nc1ccc(Cl)c2ccccc12)C(=O)N[C@@H](CC(=O)O)C(=O)COc1c(F)c(F)cc(F)c1F |  |  |  | 30 | 2450 | 750 | 610
CC(C)[C@H](NC(=O)C(=O)Nc1cc(C(C)(C)C)ccc1C(C)(C)C)C(=O)N[C@@H](CC(=O)O)C(=O)COc1c(F)c(F)cc(F)c1F |  |  |  | 17 | 1870 | 2000 | 2640
CCCCCCCc1ccc(NC(=O)C(=O)N[C@H](C(=O)N[C@@H](CC(=O)O)C(=O)COc2c(F)c(F)cc(F)c2F)C(C)C)cc1 |  |  |  | 270 | 13000 | > 50000 | 6600
CC(C)[C@H](NC(=O)C(=O)Nc1ccccc1I)C(=O)N[C@@H](CC(=O)O)C(=O)COc1c(F)c(F)cc(F)c1F |  |  |  | 81 | 1540 | 1000 | 1500
CC(C)[C@H](NC(=O)C(=O)Nc1ccc2c(c1)CCC2)C(=O)N[C@@H](CC(=O)O)C(=O)COc1c(F)c(F)cc(F)c1F |  |  |  | 41 | 270 | 1000 | 1280
CC(C)[C@H](NC(=O)C(=O)Nc1ccc(F)cc1)C(=O)N[C@@H](CC(=O)O)C(=O)COc1c(F)c(F)cc(F)c1F |  |  |  | 19 | 920 | 2000 | 1210
CC(C)[C@H](NC(=O)C(=O)NN(c1ccccc1)c1ccccc1)C(=O)N[C@@H](CC(=O)O)C(=O)COc1c(F)c(F)cc(F)c1F |  |  |  | 190 | 2240 | 4870 | 780
CC(C)[C@H](NC(=O)C(=O)Nc1ccccc1F)C(=O)N[C@@H](CC(=O)O)C(=O)COc1c(F)c(F)cc(F)c1F |  |  |  | 97 | 500 | 970 | 680
CC(C)C[C@H](NC(=O)CNc1cccc2ccccc12)C(=O)N[C@H](C=O)CC(=O)O |  | 18 | 160 |  |  |  | 
CC(C)[C@H](NC(=O)C(=O)Nc1c(F)c(F)c(F)c(F)c1F)C(=O)N[C@@H](CC(=O)O)C(=O)COc1c(F)c(F)cc(F)c1F |  |  |  | 390 | 14000 | 2900 | 470
CC(C)[C@H](NC(=O)C(=O)Nc1ccc2cc3ccccc3cc2c1)C(=O)N[C@@H](CC(=O)O)C(=O)COc1c(F)c(F)cc(F)c1F |  |  |  | 150 | 750 | 550 | 660
CC(C)[C@H](NC(=O)C(=O)Nc1ccccc1C(F)(F)F)C(=O)N[C@@H](CC(=O)O)C(=O)COc1c(F)c(F)cc(F)c1F |  |  |  | 1.7 | 230 | 650 | 820
CC(C)[C@H](NC(=O)C(=O)Nc1ccccc1Oc1ccccc1)C(=O)N[C@@H](CC(=O)O)C(=O)COc1c(F)c(F)cc(F)c1F |  |  |  | 660 | 1780 | 2500 | 1770
CC(C)[C@H](NC(=O)C(=O)Nc1c(Cl)c(Cl)cc(Cl)c1Cl)C(=O)N[C@@H](CC(=O)O)C(=O)COc1c(F)c(F)cc(F)c1F |  |  |  | 220 | 410 | 660 | 1050
CC(C)[C@H](NC(=O)C(=O)NCCc1ccccc1)C(=O)N[C@@H](CC(=O)O)C(=O)COc1c(F)c(F)cc(F)c1F |  |  |  | 4700 | 610 | 3500 | 80
CC(C)[C@H](NC(=O)C(=O)Nc1ccc2ccccc2c1)C(=O)N[C@@H](CC(=O)O)C(=O)COc1c(F)c(F)cc(F)c1F |  |  |  | 0.7 | 380 | 3280 | 700
